High-throughput results deposited in PubChem by Sanford-Burnham Center for Chemical Genomics.
Rows were chosen to be rich in hits. Some 1.5% of all compounds tested hit in one or more screens of this group.
CCR6 antag – CCR6 (human) receptor antagonism; P51684; CHO-K1 CCR6 PathHunter beta-arrestin, luminescence, CCL20-stimulated; inhibition, % at 20 µM; 340,000 compounds, 0.49% hits; AID 493098;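 active = compounds whose inhibition of the agonist-driven luminescence signal at 20 µM reaches about 50%, limit read from the data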;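 note: cells stimulated with CCL20 at 14 nM final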
CXCR6 inh – CXCR6 (human) receptor inhibition. O00574. CHO-K1 PathHunter CXCR6 beta-arrestin, luminescence. inhibition, % at 20 µM. 360,000 compounds, 0.36% hits; in the data active = inhibition above about 34%, passing the limit was not always enough;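 note: antagonist mode with CXCL16 agonist at 10 nM final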
Target sequence (O00574 whole entry, looked up): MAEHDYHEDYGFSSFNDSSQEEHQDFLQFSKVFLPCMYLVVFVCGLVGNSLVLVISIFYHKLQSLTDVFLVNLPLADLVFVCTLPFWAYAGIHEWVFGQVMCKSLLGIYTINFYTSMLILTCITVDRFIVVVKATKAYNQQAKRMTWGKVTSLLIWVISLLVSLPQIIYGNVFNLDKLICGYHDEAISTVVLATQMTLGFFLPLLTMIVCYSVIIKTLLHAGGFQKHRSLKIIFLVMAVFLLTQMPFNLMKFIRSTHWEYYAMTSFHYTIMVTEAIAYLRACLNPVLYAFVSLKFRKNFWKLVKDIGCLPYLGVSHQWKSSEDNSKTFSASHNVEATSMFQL
EBI2 antag – EBI2 (human) antagonism; inhibition, % at 5 µM; P32249; 360,000 compounds, 0.81% hits; EBI2 beta-arrestin recruitment, luminescence, 7a,25-OHC stimulated; in the data active = inhibition above about 38%;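 note: enzyme fragment complementation signal reports receptor beta-arrestin coupling in cells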
APJ ag – APJ receptor agonism; 330,000 compounds, 0.11% hits; activation, % at 20 µM; P35414; CHO-K1 APJ PathHunter beta-arrestin, luminescence; 0% DMSO wells, 100% apelin;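 active = activation more than six SD over the plate average, tested at 20 µM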
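Assay system: CHO-K1 APJ beta-arrestin complementation cell line / Compound: single test compound dose, 20 µM final, 1% DMSO / Times: overnight seeding, 90 min compound at 25 °C, 1 h detection / Technique: beta-gal luminescence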
APJ antagonist – antagonists of human APJ apelin receptor | 330,000 compounds, 0.32% hits | P35414 | inhibition, % at 20 µM | CHO-K1 APJ beta-arrestin complementation, luminescence;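 active = inhibition above about 40% at 20 µM, limit read from the data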;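 note: cells challenged with 10 nM apelin-13 agonist together with compound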
EBI2 conf – EBI2 (human) antagonism, single concentration confirmation | EBI2 beta-arrestin luminescence, 7a,25-OHC antagonism | shares compounds with EBI2 antag | inhibition, % at 5 µM | 2,400 compounds, 29% hits;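 active = inhibition of at least 50%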
EBI2 ag – counter-screen for EBI2 antagonists: EBI2 agonist activity | activation, % at 5 µM | 2,400 tested, under 10 active | shares compounds with EBI2 antag | EBI2-expressing cells, agonist mode, luminescence, 60 min; 0% vehicle, 100% 7α,25-dihydroxycholesterol control | AID 652000;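 active = activation of at least 50%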
bGal cs – inhibits E. coli beta-galactosidase, counter-screen for EBI2 antagonists; shares compounds with EBI2 antag; purified beta-galactosidase, luminescent Galacton Star, 15 min; inhibition, % at 5 µM; 2,400 compounds, 1% hits; AID 652176;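 active = replicate-average signal at least 3 plate SD below neutral wells, shown as high inhibition, flagging enzyme-inhibiting false positives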;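 note: higher means stronger loss of beta-gal luminescence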
Hits are given with their value; – = inactive; · = not tested or not shown.

SMILES	CCR6 antag	CXCR6 inh	EBI2 antag	APJ ag	APJ antagonist	EBI2 conf	EBI2 ag	bGal cs
Nc1ccccc1N=Nc1ccccc1N	–	–	–	–	–	·	·	·
Cc1cccc(NC(=O)c2cc([N+](=O)[O-])ccc2N2CCOCC2)c1C	·	–	–	·	·	·	·	·
FCCCOc1ccc(/C=N/OCc2c(Cl)cccc2Cl)cc1	–	–	–	–	–	·	·	·
CC1CCCN(c2ccc(C(=O)Nc3ccc4c(c3)OCO4)cc2[N+](=O)[O-])C1 (configuration not stated)	–	–	46	–	–	–	–	–
COc1ccccc1C1CCN(C(=O)c2cnn(-c3ccccc3)c2C)CC1	–	–	54	–	–	–	–	–
O=C(NC12CC3CC(CC(C3)C1)C2)C1CC(=O)N(c2ccc(Br)cc2)C1 (configuration not stated)	–	–	50.6	–	–	–	–	–
Cc1ccc(C(=O)N2CCC(C(=O)c3ccc(F)cc3)CC2)cc1	–	–	52	·	·	50	–	–
COc1ccc(-n2cc(-c3ccc(Cl)cc3)[nH]c2=S)cc1	–	–	91	–	–	72	–	–
COc1ccc(CCNC(=O)C23CN(Cc4ccccc4)CC2C(c2ccc([N+](=O)[O-])cc2)=NO3)cc1 (configuration not stated)	–	–	60.8	–	–	–	–	–
CNC(=O)Nc1cc(NC(=O)NC)cc(C(F)(F)F)c1	–	–	–	–	–	·	·	·
CCc1cccc2c1NC(=O)C21N2CCCC2C(C(=O)c2ccc3ccccc3c2)C12C(=O)Nc1ccccc12 (configuration not stated)	–	–	55	–	–	–	–	–
O=c1[nH]c(CN2CCN(c3ncccn3)CC2)nc2c(Br)cc(Br)cc12	–	–	–	–	–	·	·	·
COc1ccc(OC)c(CCNC(=O)c2cccc(NC(=O)C3=C(C)OCCS3)c2)c1	–	–	–	–	–	·	·	·
C=CCN(C(=O)CC(NC(C)=O)c1ccccc1)c1nc(-c2ccc(S(C)(=O)=O)cc2)cs1 (configuration not stated)	–	–	–	–	–	·	·	·
N#Cc1ccc(C(=O)Nc2ccc3ccccc3c2)cc1	–	–	60	–	–	51	–	–
Cc1nc2cc(CC(=O)O)ccc2o1	–	–	–	–	–	·	·	·
CNC(=S)N1N=C(c2ccc(C)cc2)CC1c1ccc(OC)c(OC)c1 (configuration not stated)	–	–	–	–	–	·	·	·
Cc1ccc(C)c(S(=O)(=O)N2CCN(C(=O)CCNC(=O)c3ccc(Br)cc3)CC2)c1	–	–	75.2	–	–	–	–	–
CCOC(=O)Cc1csc(NC(=O)/C=C/c2ccc(OC)cc2)n1	–	–	46.1	–	–	–	–	–
O=C1CC2(CCN(C(=O)COc3ccc(Cl)cc3)CC2)Oc2ccccc21	–	–	87.4	–	–	64.0	–	–
Cc1cc(C(=O)N2CCC(C)(C(=O)NS(=O)(=O)C3CC3)C2)n(C(C)(C)C)n1 (configuration not stated)	·	–	–	·	·	·	·	·
CNC(=S)N1N=C(c2ccc(Br)cc2)CC1c1ccc(Br)cc1 (configuration not stated)	–	–	80	–	–	70	–	–
CC(=O)CSc1nc2ccc(Nc3nc(N4CCOCC4)nc(N4CCOCC4)n3)cc2s1	–	–	44.1	–	–	–	–	–
Cc1ccc(C)c(N2CCN(C(=O)c3ccc(N4CCCC4=O)cc3)CC2)c1	–	–	48	–	–	–	–	–
Cc1ccc(Cl)cc1N1CCN(S(=O)(=O)c2ccc3c(c2)oc(=O)n3C)CC1	–	–	–	–	–	·	·	·
SMILES	CCR6 antag	CXCR6 inh	EBI2 antag	APJ ag	APJ antagonist	EBI2 conf	EBI2 ag	bGal cs
O=C(c1ccc(Br)cc1)N1CCN(S(=O)(=O)c2ccccc2)CC1	–	–	47	–	–	–	–	–
CSCCC(NC(=O)c1ccco1)C(=O)Nc1ccc(C)cn1 (configuration not stated)	–	–	–	–	–	·	·	·
CC(C)Nc1ncnc2c1ncn2[C@H]1CN(Cc2ccc(Cl)cc2)C[C@@H](CO)O1	·	–	74.4	·	·	88.3	–	–
CCCc1nn(-c2ccccc2)c2c1C(c1cccs1)C(C#N)=C(N)O2 (configuration not stated)	–	–	53	–	–	60	–	–
CCCCNc1c(-c2ccc(SC(C)CC)c(OC)c2)nc2ccc(Cl)cn12 (configuration not stated)	–	–	–	–	–	·	·	·
Cc1ccc(NC(=O)N2CCC(c3ccccc3)C2)cc1C (configuration not stated)	–	–	73	–	–	63	–	–
O=C(c1cc2cc(Cl)ccc2[nH]1)N1CCN(c2ccccc2F)CC1	–	–	85	–	–	73	–	–
CCOc1ccc(OCC(O)CN2CCN(S(=O)(=O)c3cccc(C(F)(F)F)c3)CC2)cc1 (configuration not stated)	–	–	77	·	·	–	–	–
O=C(CSc1nc(Nc2ccccc2)nc(N2CCOCC2)n1)Nc1ccccc1Cl	–	–	–	–	–	·	·	·
CCCOc1ccc(C(=O)N2CCN(c3ccc(NC(=O)CC)cc3Cl)CC2)cc1	–	–	70.1	–	–	59.5	–	–
Cc1cc(C(=O)N/N=C/c2cccc3ccccc23)c(C)o1	–	–	–	–	–	·	·	·
O=C(Cn1nc(C(=O)O)c2ccccc2c1=O)c1c[nH]c2ccccc12	–	–	77	–	–	69	–	–
COc1ccccc1N1CCN(C(=O)c2cc3c(s2)-c2ccccc2OC3)CC1	–	–	84.9	–	–	82.4	–	–
Cc1ccc(/C=C/C(=O)NCc2cccs2)cc1	–	–	53	–	–	–	–	–
O=C1C=C(c2cccc3c2oc2ccccc23)C[C@@H](c2ccc(F)cc2)C1	–	–	76	–	–	56	–	–
CCOc1cc(/C=N/NC(=O)c2ccc(NC(=O)C3CC3)cc2)ccc1O	–	–	–	–	–	·	·	·
CC(=NNC(=S)N1CCCCC1)c1ccccn1	·	–	–	·	·	·	·	·
CN(CCc1ccccc1)C(=O)CC1C(=O)NCCN1Cc1ccccn1 (configuration not stated)	·	–	–	·	·	·	·	·
COc1ccc(OCC(=O)Nc2ccc(N3CCOCC3)cc2)cc1	–	–	84.1	–	–	78.8	–	–
Cc1ccc(S(=O)(=O)N(CC(=O)Nc2ccc(C)cc2C)C(=O)N2CCN(C)CC2)cc1	–	–	–	–	–	·	·	·
